{"data": "Experimental data of several laboratories", "target": "Protein-tyrosine kinase 6 (PTK6, Homo sapiens, UniProt Q13882)"}
{"SMILES": "CCOC(=O)c1cc2cc(-c3cc(C(=O)NCc4ccc(C(=O)O)cc4)nn3C)ccc2[nH]1", "observed": "cell-free assay", "method": "competition with immobilised ligand", "concentration": "0.1 µM", "remaining binding [%]": 98}
{"SMILES": "Cc1cnn2ncc(-c3ccnc(N(C)C)n3)c2c1", "observed": "binding", "concentration": "1 µM", "remaining binding [%]": 100}
{"SMILES": "COc1cnc(Nc2cccc(S(N)(=O)=O)c2)nc1N1CCN(c2ccccc2)CC1", "observed": "binding", "method": "competition with immobilised ligand", "concentration": "1 µM", "remaining binding [%]": 100}
{"SMILES": "O=C(NCC1CCOCC1)c1n[nH]cc1NC(=O)c1c(F)cccc1F", "observed": "binding", "method": "competition with immobilised ligand", "concentration": "1 µM", "remaining binding [%]": 100}
{"SMILES": "O=C(c1ccc(Nc2ncc(Cl)c(-c3ccc(Cl)s3)n2)cc1)N1CCC(N2CCCC2)CC1", "observed": "binding", "method": "competition with immobilised ligand", "concentration": "1 µM", "remaining binding [%]": 79}
{"SMILES": "N[C@@H]1CCN(c2nccc(-c3cnn4ncccc34)n2)C1", "observed": "binding", "concentration": "1 µM", "remaining binding [%]": 100}
{"SMILES": "CCC(=O)N[C@@H]1CC[C@H](C(=O)N(C)c2ccc(-c3nc4ccccc4o3)cc2)C1", "observed": "cell-free assay", "method": "competition with immobilised ligand", "concentration": "1 µM", "remaining binding [%]": 90}
{"SMILES": "COc1ccnn2ncc(-c3ccnc(N(C)C)n3)c12", "observed": "binding", "concentration": "1 µM", "remaining binding [%]": 100}
{"SMILES": "CNC(=O)[C@@H]1CC[C@@H](n2c(-c3ccc4cnccc4c3)nc3ccc(C(=O)NCc4cccc(C(N)=O)c4)cc32)C1", "observed": "binding", "method": "competition with immobilised ligand", "concentration": "1 µM", "remaining binding [%]": 100}
{"SMILES": "CCN1CCN(Cc2ccc(C(=O)Nc3ccc(C)c(Oc4ccc5c(c4)CC(=O)N5)c3)cc2C(F)(F)F)CC1", "observed": "binding", "method": "competition with immobilised ligand", "concentration": "1 µM", "remaining binding [%]": 100}
{"SMILES": "CS(=O)(=O)NCC[C@H](NC(=O)c1cncc2c1cnn2-c1ccc(F)cc1)c1ccnc(S(C)(=O)=O)c1", "observed": "cell-free assay", "method": "competition with immobilised ligand", "concentration": "1 µM", "remaining binding [%]": 96}
{"SMILES": "COc1ncc2cc3ccccc3nc2c1C#N", "observed": "cell-free assay", "method": "competition with immobilised ligand", "concentration": "5 µM", "remaining binding [%]": 100}
{"SMILES": "C=CC(=O)N1CCC(C(=O)NCC(=O)N2CCN(c3nc(-c4cnc(N)nc4C(F)F)nc(N4CCOCC4)n3)CC2)CC1", "observed": "binding", "method": "competition with immobilised ligand", "concentration": "1 µM", "remaining binding [%]": 100}
{"SMILES": "CN([C@@H]1CCc2c(CC(=O)O)c3cc(S(C)(=O)=O)ccc3n2C1)S(=O)(=O)c1ccc(F)cc1", "observed": "cell-free assay", "method": "competition with immobilised ligand", "concentration": "1 µM", "remaining binding [%]": 92}
{"SMILES": "O=C(NCCCN1CCOCC1)c1ccc(Nc2nccc(-c3cc4ccccc4s3)n2)cc1", "observed": "binding", "method": "competition with immobilised ligand", "concentration": "1 µM", "remaining binding [%]": 79}
{"SMILES": "c1cnn2ncc(-c3ccnc(N4CCC45COC5)n3)c2c1", "observed": "binding", "concentration": "1 µM", "remaining binding [%]": 83}
{"SMILES": "FC(F)(F)Oc1cccc(-c2cnc3ccc(-c4ccncc4)nn23)c1", "observed": "cell-free assay", "method": "competition with immobilised ligand", "concentration": "5 µM", "remaining binding [%]": 86}
{"SMILES": "O=C1NC(c2ccccn2)Sc2ccccc21 (stereo not drawn)", "observed": "cell-free assay", "method": "competition with immobilised ligand", "concentration": "1 µM", "remaining binding [%]": 100}
{"SMILES": "F[C@@H]1CCN(c2nccc(-c3cnn4ncccc34)n2)C1", "observed": "binding", "concentration": "1 µM", "remaining binding [%]": 89}
{"SMILES": "Nc1c(C(=O)NCc2ccc(C(=O)NCCCC3CCCCC3)cc2)cnn1-c1ccccc1", "observed": "cell-free assay", "method": "competition with immobilised ligand", "concentration": "0.1 µM", "remaining binding [%]": 96}
{"SMILES": "C[C@@H]1CCN(c2nccc(-c3cnn4ncccc34)n2)C1", "observed": "binding", "concentration": "1 µM", "remaining binding [%]": 100}
